# Screens: PubChem BioAssay, several laboratories
# H9c2 TAG inh: inhibitors of triacylglycerol accumulation. H9c2 cells, Nile Red lipid (TAG) fluorescence; cells loaded with 200 µM oleic acid. inhibition, % at 12.5 µM. 230,000 tested, 0.66% active;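 active means pattern-corrected inhibition of lipid staining of at least 50% with the nuclear-stain viability signal not falling by more than 50%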;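 further: 0% = DMSO wells and 100% = triacsin C control wells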
# SR-BI HDL uptake: mouse SR-BI HDL lipid transfer inhibition; Q61009; ldlA[mSR-BI] CHO cells, DiI-HDL uptake fluorescence, 3 h; inhibition, % at 12.5 µM; 320,000 tested, 0.96% active; AID 488896;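 active means mean replicate inhibition of at least 70% and a set share of replicates each scoring 70 or more; inconclusive means meets just one of the two criteria; inactive means fails both criteria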;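 further: 0% = median of neutral control wells and 100% = median of positive control wells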
# Target sequence (Q61009 whole entry, looked up): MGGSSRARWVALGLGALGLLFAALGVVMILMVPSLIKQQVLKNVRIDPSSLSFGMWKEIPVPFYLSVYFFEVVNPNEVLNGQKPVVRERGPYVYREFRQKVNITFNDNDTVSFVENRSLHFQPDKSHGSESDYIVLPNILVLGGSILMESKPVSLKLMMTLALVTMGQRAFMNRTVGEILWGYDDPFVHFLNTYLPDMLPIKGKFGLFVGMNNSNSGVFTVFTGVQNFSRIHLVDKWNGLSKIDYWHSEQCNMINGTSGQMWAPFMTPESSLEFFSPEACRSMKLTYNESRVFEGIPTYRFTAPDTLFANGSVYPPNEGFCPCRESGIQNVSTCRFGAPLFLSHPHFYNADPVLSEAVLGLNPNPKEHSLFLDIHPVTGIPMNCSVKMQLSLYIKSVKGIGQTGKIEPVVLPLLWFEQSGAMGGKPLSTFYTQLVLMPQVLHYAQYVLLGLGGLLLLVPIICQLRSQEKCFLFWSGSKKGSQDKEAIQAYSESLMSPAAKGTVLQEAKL
# SMARCA2 act: activators of SMARCA2 function; MG213 cells, MMTV-luciferase reporter, dexamethasone, overnight; activation, % at 9.1 µM; 370,000 tested, 1% active; in the data active means activation above about 7.8%;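 further: 0% = vehicle wells and 100% = reference activator wells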
# Vif inh: HIV Vif inhibition. 340,000 tested, 0.35% active. inhibition, % at 7.49 µM. HEK293T cells, Vif self-association by quenched fluorescence, imaging, 24 h; in the data active means inhibition above about 50%, passing the limit was not always enough; inconclusive means no clear call, values can overlap the other calls; inactive means below about 31%
# SR-BI DiI-HDL act: enhances SR-BI lipid uptake from DiI-HDL; CHO ldlA[mSR-BI] cells, DiI-HDL uptake fluorescence, 3 h; 100 = double the neutral-control signal; activation, % at 12.5 µM; 320,000 tested, 0.096% active;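 active means mean replicate activation of at least 60% and every replicate at or above 60%; inconclusive means mean or all-replicate condition met, but not both; inactive means mean below 60% and not all replicates reaching 60%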;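 further: 0% = median plate neutral-control signal and 100% = twice that signal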
#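 Assay system: LDL receptor-deficient CHO ldlA cells overexpressing murine SR-BI / Medium: BSA-supplemented, HEPES-buffered Ham's F12, pH 7.4 / Probe or stimulus: DiI-labelled HDL at 10 µg/mL final / Timing: compound with DiI-HDL co-incubation, 3 h at 37 °C / Technique: bottom-read cell fluorescence after medium removal, ex 550/em 595 nm / Measure: HDL uptake via cellular fluorescence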
# The depositor's hits bear a star; ? = inconclusive; . = no result given. Only some compounds are listed: those with a hit (about 2.5% of all), similar ones and a draw of the others.
SMILES,H9c2 TAG inh,SR-BI HDL uptake,SMARCA2 act,Vif inh,SR-BI DiI-HDL act
O=C(COc1ccc(F)c(Cl)c1)NC(=O)NC1CCCC1,3,.,3,.,.
O=S1(=O)CCC(N(N=Cc2ccco2)c2ccccc2)C1 (stereo unspecified),.,.,-2,.,.
O=C(NC1CCCC1)C1C(c2ccc(C(F)(F)F)cc2)=Nc2ccccc2N1C(=O)c1ccco1 (stereo unspecified),.,.,3,.,.
CCOc1cc2nc(-c3ccc(OC)c(OC)c3)nc(NCCCN3CCOCC3)c2cc1OC,56*,-24,-3,-4,24
COc1ccc(-c2c(-c3ccsc3)oc3ccc(N4CCOCC4)cc23)cn1,1,49,1,-4,-49
CCN(CC)CCCNc1nc2cc(OC)c(OC)cc2c2nc(-c3cccnc3)nn12,10,-7,5,38,7
O=C(CN1CCCC1)Nc1ccc(-c2nc3cc(NC(=O)CN4CCCC4)ccc3o2)cc1,52*,-1,8,-3,1
Oc1c(Cl)cc(Cl)cc1/C=N/NC(=S)NC1CC2C=CC1C2 (stereo unspecified),-6,98*,-3,-5,-98
COc1cc2c(cc1OC)CN(C(=S)Nc1ccccc1)CC2,.,25,-1,0,-25
COc1ccccc1C(=O)NC(=S)Nc1ccc(N2CCOCC2)c(Cl)c1,-12,48,0,-7,-47
C/C(=N\Nc1cc(N2CCCCC2)nc(C)n1)c1ccc(Br)cc1,13,-7,-4,-13,7
CCOC(=O)C1CCN(C(=O)CCS(=O)(=O)c2ccc3c(c2)CCN3C(=O)CC)CC1,-25,12,-1,.,-12
Cc1cc(NC(=O)CSc2nc3ccccc3c(=O)n2CCCC(=O)NCc2ccco2)n[nH]1,.,-1,2,51*,1
COc1ccc(/C=C(\C#N)C(=O)OCC(=O)Nc2ccc(-c3nc4ccc(C)cc4s3)cc2)cc1,17,13,7.8*,4,-13
CC12CCC3c4ccc(OCCCO)c([N+](=O)[O-])c4CCC3C1CCC2=O (stereo unspecified),.,.,-4,.,.
COC(=O)Nc1sc2c(c1C(N)=O)CCC(C)C2 (stereo unspecified),-8,48,-2,-4,-48
CCN=C1NC(c2cccc(Cl)c2)C(C(=O)OC)=C(C)N1Cc1ccccc1C(F)(F)F (stereo unspecified),.,.,-4,.,.
CC(C)(CNC(=O)c1ccc(S(=O)(=O)Nc2cccc(C(F)(F)F)c2)cc1)N1CCOCC1,-6,57,-1,-2,-57
CC(C)[C@@H]1NC(=O)[C@H]2C[C@@]3(C)c4ccccc4N[C@H]3N2C1=O,.,.,-3,.,.
COc1ccc(S(=O)(=O)NCc2ccc3c(c2)OCO3)cc1C,.,5,0,1,-5
COc1ccc2[nH]c(C(=O)N/N=C/c3ccc(O)cc3O)cc2c1,.,99*,-2,-18,-99
CCc1cccc(C)c1NC(=S)NCC1CCN(c2ccc(OC)cc2)C1 (stereo unspecified),10,83*,-2,-6,-83
CCOC(=O)N1CCN(C(=O)C[C@H]2C[C@@]3(C(=O)OC)C(=C[C@H](C(C)C)O[C@@H]3C3CC3)N(Cc3ccccc3)C2=O)CC1,.,.,-5,.,.
Cc1nc2ccc(C(=O)N/N=C/c3cc([N+](=O)[O-])ccc3O)cc2[nH]1,-4,106*,-2,-1,-106
CCOCCCn1c(=N)c(S(=O)(=O)c2ccc(C)cc2)cc2c(=O)n3cc(C)ccc3nc21,.,.,0,50*,.
SMILES,H9c2 TAG inh,SR-BI HDL uptake,SMARCA2 act,Vif inh,SR-BI DiI-HDL act
COc1ccc(OCCNS(=O)(=O)c2ccccc2)cc1,-9,5,-1,52*,-5
Cc1[nH]n(C(N)=S)c(=O)c1N=Nc1cccc([N+](=O)[O-])c1C,-10,-14,.,4,14
Cc1ccc(S(=O)(=O)N2CCCc3nc(-c4ccc(F)cc4)ccc32)cc1,.,.,1,.,.
CC(C)c1ccc(N(CC(=O)NCCc2ccccc2)C(=O)c2csnn2)cc1,.,9,7.8*,-9,-9
O=[N+]([O-])c1cccc(/C=N/Nc2cc(Cl)nc(-c3ccccc3)n2)c1,13,74*,1,2,-74
COc1ccc(NC(=O)N2CCN(c3ccc([N+](=O)[O-])cc3)CC2)cc1OC,-1,54,1,-3,-54
CCc1noc(C)c1C(=O)Nc1nc(-c2ccc(Cl)cc2Cl)c(C)s1,38,75*,-4,.,-75
O=C(N/N=C/c1cccc2cccnc12)c1ccccc1O,65*,.,-6,-4,.
COc1cc(/C=C/C(=O)c2ccc3c(c2)OCCO3)cc(OC)c1OC,.,72*,-4,-4,-72
Cc1cccc(C(=O)Nc2nnc(SCC(=O)Nc3ccc4c(c3)oc3ccccc34)s2)c1,.,-24,-5,1,24
COc1cc(NC(=O)c2cccc(Cl)c2)ccc1NC(=O)c1cccs1,41,75*,4,-3,-75
COc1ccc(-n2c(SCC(=O)Nc3ccc(OCc4ccccc4)cc3)nnc2-c2ccc(C)cc2)cc1,.,.,-2,.,.
O=C(NCc1ccc(F)cc1)c1cc(C2CCCCN2C(=O)OCCF)on1 (stereo unspecified),6,.,-1,67*,.
Cc1ccc(NC(=S)N/N=C/c2c(C)[nH]c3ccccc23)cc1,24,102*,-1,0,-102
Cc1ccccc1C(=O)N1CCN(c2ccc(NC(=O)c3cccc(OC(C)C)c3)cc2)CC1,12,74*,-3,-25,-74
CSc1nnnn1-c1c(C)cccc1C,-10,-16,-2,51*,16
CCc1cccc(C)c1NC(=O)CSc1nnc(CCCOc2ccc(Cl)cc2Cl)n1C,.,75*,-4,10,-75
Cc1ccccc1OCc1nc(-c2ccc(NC(=O)c3ccc4c(c3)OCO4)cc2)no1,34,91*,2,26,-91
CC(COc1ccc(C#N)cc1F)CN1CCC(C(O)(c2ccccc2)c2ccccc2)CC1 (stereo unspecified),.,.,-2,.,.
COC(=O)c1cc(C(=O)N2CCN(c3cccc(C)c3C)CC2)cc([N+](=O)[O-])c1,8,64,-5,0,-64
Nc1ccccc1C(=O)NNC1=C(C(=O)C(F)(F)F)CCC1,-6,98*,5,8,-98
CC(C)CN(C(=O)c1cccc([N+](=O)[O-])c1)c1c(N)n(CC(C)C)c(=O)[nH]c1=O,.,.,1,56*,.
O=C(c1ccc(-c2cccc([N+](=O)[O-])c2)o1)N1CCN(c2ccc([N+](=O)[O-])cc2)CC1,8,71*,-1,-3,-71
Cc1ccccc1C1CC(=O)Oc2cc(O)ccc21 (stereo unspecified),-1,-9,.,63*,9
Oc1ccc(F)cc1-c1cc(-c2ccc3c(c2)OCCO3)n[nH]1,-5,79*,4,-2,-79
c1ccc(Cn2ccc3ccc(-c4ccc5ccn(Cc6ccc7ccccc7c6)c5c4)cc32)cc1,.,.,4,.,.
